# Compounds with a hit are over-represented: about 9.8% of the library has one in this group of screens.
# PMI act – increases human mannose-6-phosphate isomerase activity; P34949; activation factor at 20 µM; actives 0.005% (n = 190,000); purified human PMI, coupled resazurin fluorescence, 20 min; active compounds read high; 1 = vehicle control, 0 substrate-free wells;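 active = activation factor of 2 or more at 20 µM, relative to plate controls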
# Target sequence (P34949 whole entry, looked up): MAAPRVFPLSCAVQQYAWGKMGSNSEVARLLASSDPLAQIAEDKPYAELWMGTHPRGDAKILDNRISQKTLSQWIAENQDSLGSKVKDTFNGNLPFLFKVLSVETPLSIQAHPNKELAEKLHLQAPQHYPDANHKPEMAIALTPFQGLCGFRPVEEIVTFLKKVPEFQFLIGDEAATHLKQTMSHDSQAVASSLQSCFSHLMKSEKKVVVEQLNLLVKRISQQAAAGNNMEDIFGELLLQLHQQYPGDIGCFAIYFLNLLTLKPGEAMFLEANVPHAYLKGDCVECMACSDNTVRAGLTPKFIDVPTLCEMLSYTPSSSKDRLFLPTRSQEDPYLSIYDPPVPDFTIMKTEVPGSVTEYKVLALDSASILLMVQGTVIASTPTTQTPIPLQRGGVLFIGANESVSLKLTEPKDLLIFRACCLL
# PMI act satM6P – increases human PMI activity with near-saturating mannose 6-phosphate. P34949. coupled PMI enzyme assay, resazurin fluorescence, 20 min; active compounds read high; 1 = untreated enzyme, 0 = substrate-free blank. activation factor at 20 µM. actives 0.34% (n = 190,000). AID 1216;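 active = activation factor of 2 or more at 20 µM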
#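 Test system: human phosphomannose isomerase with PGI, G6PDH, diaphorase coupling enzymes; Amount: PMI at 15 ng/mL final; Reagent: Mannose-6-phosphate 1.0 mM (near-saturating) plus 0.22 mM NADP+; Timing: 20 min, room temperature; Technique: resorufin fluorescence at Ex 544/Em 590 nm; Dosing: 20 µM single dose.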
# Rad51 HR inh – Rad51 (human) homologous recombination inhibition; Q06609; hRad51 DNA strand exchange, fluorescence dequenching; inhibition, % at 10 µM; actives 0.085% (n = 200,000); AID 1385;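 active = inhibition above 40% at the single screening dose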;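 note: 0% = DMSO control wells and 100% = blanks with heterologous ssDNA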
#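 material = hRad51 filaments on single-stranded DNA | timing = filaments 15 min 37 °C, then compound 30 min | signal = FRET fluorescence dequenching, excitation 485 nm, emission 520 nm | benchmarks = control wells and blank wells on each plate | evaluation = percent inhibition relative to plate controls and blanks | compound = 10 µM final, single point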
# WT yeast gro inh – growth inhibition of WT yeast, mitochondrial fusion screen. mitochondrial fusion phenotypic screen, WT strain. inhibition, % at 10 µM. actives 2.1% (n = 190,000). AID 1362; in the data active = inhibition above about 58%; tested in S. cerevisiae
# Lmaj promast – Leishmania major promastigote growth inhibition | Leishmania major promastigotes, resazurin fluorescence viability | actives 9% (n = 200,000) | inhibition, % at 10 µM; in the data active = inhibition above about 50%;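 note: promastigotes grown with compound for 44 hours at 28 °C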
# Calpain2 inh – calpain II (pig) inhibition | inhibition, % at 16 µM | AID 1236 | actives 0.37% (n = 220,000) | purified calpain II, fluorogenic peptide substrate, 30 min;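 active = inhibition above about 50%, limit read from the data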
# Starred values were filed as active, the others as inactive; x = no result given.
SMILES,PMI act,PMI act satM6P,Rad51 HR inh,WT yeast gro inh,Lmaj promast,Calpain2 inh
O=C(NC1CCCC1)C(c1ccncc1)N(CCCN1CCOCC1)C(=O)c1ccc(-c2ccccc2)[nH]1 (stereo not drawn),1,1,0,5,-2,-21
CCNc1nc(NC(C)(C)C)nc(N2CCCC2)n1,0.9,0.9,x,60*,80*,-16
CCN(CC)C(=O)CSC1=C(C#N)C(c2ccco2)C(C(=O)OCCOC)=C(C)N1 (stereo not drawn),1.3,1.4,x,-9,-1,-5
Cc1ccc(-n2nnc3c(SCC(=O)NCC4CCCO4)ncnc32)cc1 (stereo not drawn),1,1,-3,23,86*,31
S=C(NC1CCCCC1)N1CCN(C2CCCCC2)CC1,1.1,1.1,x,11,91*,18
C[C@@H]1CC[C@@]2(O[C@@H](CCO)C[C@@H](O)[C@@H]2O)O1,x,x,8,x,x,x
OCc1nc2ccccc2n1CC(O)COc1ccccc1 (stereo not drawn),1,1,-9,0,-4,-14
Cc1ccc(OCC(=O)NNC(=O)C(C)Sc2ncnc3sc(C)c(C)c23)cc1 (stereo not drawn),0.9,0.9,3,9,13,91*
O=C(CCNS(=O)(=O)c1ccc(Br)s1)NCc1ccc2c(c1)OCO2,1,1.1,9,-2,6,-8
Nc1cccc(/C=C/c2ccncc2)c1,x,x,x,x,x,-22
O=C(CCSc1nnc(-c2ccco2)o1)N1CCOCC1,1.1,1,4,-5,-7,1
Cc1ccc(NNC2CC(=O)N(c3cccc(Cl)c3)C2=O)cc1 (stereo not drawn),1.7,2.6*,x,9,-4,-10
Cc1cc(C(=O)OC(C(=O)Nc2cccc(C(F)(F)F)c2)c2ccccc2)c(C)o1 (stereo not drawn),0.8,0.9,4,48,20,-2
Nc1cc(=O)[nH]c(SCc2ccc(Cl)cc2)n1,0.9,1,-5,-1,69*,3
CCOc1cc(C(=O)OCC(=O)Nc2c(C)cccc2C)ccc1OCC(=O)N1CCOCC1,1,0.9,8,-6,-7,-6
CC(=O)Nc1ccc(S(=O)(=O)Nc2nc3ccccc3nc2N2CCc3ccccc3C2)cc1,1,0.9,0,22,85*,-94
Cc1cc(C)c2ccc(Cl)cc2n1,x,x,-1,x,x,8
CCn1c(C)nc2cc(C(=O)N=Nc3c(O)[nH]c4c(C)cc(C)cc34)ccc21,1,1,0,-5,-2,-84
CCOc1cc(CNC2CCCC2)c(Cl)cc1OCC(=O)Nc1ccccc1,1.1,1,2,20,89*,24
Cc1ccccc1NC(=S)N(Cc1cccs1)C1CCCCC1,0.9,0.9,11,67*,38,-2
Clc1ccc(CN(CC2CCCO2)C(c2cccs2)c2nnnn2C2CCCC2)cc1 (stereo not drawn),0.9,0.9,-1,11,55*,-1
CC(COc1ccccc1)N1CCC(CO)(Cc2ccccc2)CC1 (stereo not drawn),1,1.1,-22,5,60*,0
Cc1ccccc1N1CCN(C(=S)c2ccccc2)CC1,0.9,0.9,0,53,57*,32
O=C(NCc1ccco1)c1cccc(NC(=O)c2ccco2)c1,0.9,1,-1,-6,79*,-57
CCOc1ccccc1N1CCN(Cc2cnc(-c3ccccc3)[nH]2)CC1,x,x,0,x,x,-25
SMILES,PMI act,PMI act satM6P,Rad51 HR inh,WT yeast gro inh,Lmaj promast,Calpain2 inh
CCc1nnc(N/N=C/c2c(Cl)cccc2Cl)n1N,1,0.9,x,-17,50*,-3
COc1ccc(/C=C/CN2CCN(Cc3cccc(OC)c3)C(CCO)C2)cc1 (stereo not drawn),0.9,1,12,7,93*,2
COc1ccc(NC(=O)c2ccco2)cc1NC(=O)c1cccs1,0.9,0.9,0,-10,16,20
CCOC(=O)N1CCC(N2CCCC(CO)(Cc3cccc(Cl)c3)C2)CC1 (stereo not drawn),0.9,1,-11,25,87*,-34
Cc1onc(-c2c(Cl)cccc2Cl)c1C(=O)NCCCN1CCOCC1,1,1,4,-8,88*,-3
CCn1c(SCc2ccc(F)cc2)nnc1C1CCN(S(=O)(=O)c2ccc(OC)cc2)CC1,0.9,0.9,-8,-13,3,59*
c1ccc(-c2ccccc2OCCCN2CCCCCC2)cc1,1.1,1.1,5,14,98*,-17
CCC1COC(c2cccn2Cc2ccccc2Cl)=N1 (stereo not drawn),1,1,-7,22,-5,44
CCN(CC)CCCN(C(C)=O)c1nc(-c2cc(OC)ccc2OC)cs1,1,0.9,5,-6,100*,-15
O=C(Cc1ccc(Br)cc1)Nc1cccc(Cl)c1,0.9,0.8,-14,18,10,17
Cc1ccc(-c2nnc(-c3ccc4c(c3)OCO4)o2)cc1,1.1,1,0,-12,0,-23
O=C(Nc1ccn(Cc2ccc(Cl)cc2)n1)c1ccc2c(c1)OCO2,0.9,0.9,11,-13,-6,15
C/C(=N\Nc1nc2ccccc2s1)c1cccs1,0.9,0.9,-5,77,15,3
CCC1CCCCN1C1Sc2ccc(C(=O)OC)cc2NC1=O (stereo not drawn),0.9,0.9,-5,-50,100*,19
CCOc1ccc(N=C2SC(C(=O)Nc3ccccc3C#N)C(N)=C2C(=O)Nc2ccc(Cl)cc2)cc1 (stereo not drawn),1,1.1,4,16,-12,-90
Cn1c(=O)n(C)c2cc(S(=O)(=O)N3CCOCC3)ccc21,0.9,1,2,-6,-3,-19
CCC(C)c1ccc(NC(=S)Nc2ccc(OC)cc2C)cc1 (stereo not drawn),0.9,0.9,-8,75*,37,8
C=CCn1ccc(=NC=C(C#N)C#N)c2ccccc21,x,x,-14,x,x,7
O=C(Nc1nc2ccccc2[nH]1)c1cccs1,0.9,0.8,3,3,29,-3
Oc1ccc2ccccc2c1N=Nc1ccccc1F,x,x,-2,x,x,14
COc1ccc(NC(=O)c2ccc(Cl)c(NC(=O)c3ccncc3)c2)cc1,1,1,-8,12,76*,24

# High-throughput results from PubChem.
